This passage reports MIC results from ChEMBL document CHEMBL1128433, “Novel 1,2-dithiins: synthesis, molecular modeling studies, and antifungal activity” (1995).

In brackets after ≈: the same amount, converted by molar mass.

Common to all, as to assay type: functional
The subject of test [1] is Candida albicans. The test can be described thus: Antifungal activity against candida albicans. Summed up:
(§1)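 Candida grown 24 h at 35 °C on YM agar, then 6 h at 35 °C with rotation in GYB broth (2% glucose, 1% yeast extract). Final inoculum 2 × 10^3 cfu/mL. 96-well SAB broth microdilution, 2-fold series from ethanol or DMSO solutions. 24 h at 35 °C; MIC = lowest concentration without visible growth. Amphotericin B reference.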

Test [2] concerns Cryptococcus neoformans. The test can be described thus: Antifungal activity against cryptococcus neoformans. Summed up: (§2)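 C. neoformans grown on YM agar 48 h at 35 °C, then 6 h in GYB broth at 35 °C with rotation. Final inoculum 2 × 10^4 cfu/mL. SAB broth microdilution with 2-fold serial dilutions (compound in ethanol or DMSO). Incubated 48 h at 35 °C; MIC read visually as the lowest concentration with no growth. Amphotericin B reference.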

For test [3], the system named is Aspergillus fumigatus. The test is described as follows: Antifungal activity against aspergillus fumigatus. In short, it runs like this: (§3)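 A. fumigatus grown on SAB agar 3–4 d at 35 °C; conidia used as inoculum at final 1 × 10^3 cfu/mL. Broth microdilution in SAB broth, 2-fold serial dilutions of compound dissolved in ethanol or DMSO. Incubated 48 h at 35 °C. MIC read by eye as the lowest concentration with no visible growth. Amphotericin B reference.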

Test [4] deals with Candida parapsilosis. The test can be described thus: Antifungal activity against candida parapsilosis CP18. The following applies: Lodderomyces parapsilosis. Summed up: as §1
In test [5] the test system is Trichophyton rubrum. The test is described as follows: Antifungal activity against Trichophyton rubrum ATCC 18762. In short, it runs like this:
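T. rubrum grown on SAB agar 5–7 d at 25 °C; conidia as inoculum, final 1 × 10^4 cfu/mL. Compounds in ethanol or DMSO, 2-fold serial dilutions in SAB broth in 96-well plates. Incubated 7 d at 25 °C. MIC taken as the lowest concentration with no visible growth versus the growth-control wells. Amphotericin B was the reference.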

For test [6], the system named is Pichia kudriavzevii. The test can be described thus: Antifungal activity against candida krusei GK7831. In short, it runs like this:
as §1

For test [7], the system named is Candida tropicalis. The test is described as follows: Antifungal activity against candida tropicalis 1525. In short, it runs like this:
as §1

Test [8] has as its system Aspergillus fumigatus. The test is described as follows: Antifungal activity against aspergillus fumigatus WM-1. In short, it runs like this:
as §3

Test [9] relates to Candida albicans. The test can be described thus: Antifungal activity against candida albicans B-311. In short, it runs like this:
as §1

Test [10] has as its system Cryptococcus neoformans. The test is described as follows: Antifungal activity against cryptococcus neoformans MI-106. In short, it runs like this:
as §2

The subject of test [11] is Candida albicans. The test can be described thus: Antifungal activity against candida albicans A-26. In short, it runs like this: as §1

For orientation: MIC means the lowest concentration that inhibits growth of the organism. A lower MIC goes with inhibition by little substance. `OCC1=CC=C(COc2ccccn2)SS1`: the MIC in [1], in test [2] and in test [3] was 3.1 µg/mL (≈ 12.2 µM) in each case.

On to `CC(=O)OCC1=CC=C(COC(C)=O)SS1`, for which the figures for the MIC in [1], in test [2] and in [3] were 1.25 µg/mL (≈ 4.8 µM), 0.63 µg/mL (≈ 2.42 µM) and 0.63 µg/mL (≈ 2.42 µM), respectively.

For `O=C(OCC1=CC=C(COC(=O)c2cccnc2)SS1)c1cccnc1`, the MIC in test [1] and in test [3] was 2 µg/mL (≈ 5.18 µM) in each case.

Turning to `O=C(OCC1=CC=C(CO)SS1)c1ccccc1`, the MIC in test [1] amounted to 6.3 µg/mL (≈ 22.5 µM); in test [2], 3.1 µg/mL (≈ 11.1 µM); in [3], 3.1 µg/mL (≈ 11.1 µM).

In the case of `O=C(OCC1=CC=C(CO)SS1)C1CC1`, the MIC in [4] came to 2.5 µg/mL (≈ 10.2 µM); in test [1], 3.1 µg/mL (≈ 12.7 µM); in test [2] it was 1.6 µg/mL (≈ 6.55 µM); in test [3] it was 0.4 µg/mL (≈ 1.64 µM); in test [5] it was 0.31 µg/mL (≈ 1.27 µM); in [6], 1.25 µg/mL (≈ 5.12 µM). This compound returned an MIC in test [7] of 1.25 µg/mL (≈ 5.12 µM).

With `CO/N=C/C1=CC=C(/C=N/OC)SS1`, the MIC in test [1] is 0.8 µg/mL (≈ 3.47 µM); in [2], 1.6 µg/mL (≈ 6.95 µM); in test [3], 6.3 µg/mL (≈ 27.4 µM).

On to `O=CC1=CC=C(C=O)SS1`, for which the MIC in test [1] is 1.6 µg/mL (≈ 9.29 µM); in [2] it was 1.6 µg/mL (≈ 9.29 µM); in test [3], 6.3 µg/mL (≈ 36.6 µM).

For `[N-]=[N+]=NCC1=CC=C(CO)SS1`, the MIC in [1], in [2] and in test [3] was 0.25 µg/mL (≈ 1.24 µM) in each case.

In the case of `C#Cc1cccc(OCC2=CC=C(CO)SS2)c1`, the MIC was determined as 1.6 µg/mL (≈ 5.79 µM) in test [1], 1.6 µg/mL (≈ 5.79 µM) in test [2] and 6.3 µg/mL (≈ 22.8 µM) in test [3].

`O=C(OCC1=CC=C(COC(=O)C2CC2)SS1)C1CC1`: the MIC was 6.3 µg/mL (≈ 20.2 µM) in [1], 3.1 µg/mL (≈ 9.92 µM) in test [2] and 1.6 µg/mL (≈ 5.12 µM) in test [3].

As to `O/N=C/C1=CC=C(/C=N/O)SS1`, the MIC was determined as 0.2 µg/mL (≈ 0.989 µM) in test [4]; 0.1 µg/mL (≈ 0.494 µM) in test [1]; 0.8 µg/mL (≈ 3.96 µM) in test [2]; 0.2 µg/mL (≈ 0.989 µM) in test [8]; 0.1 µg/mL (≈ 0.494 µM) in [9]; 0.4 µg/mL (≈ 1.98 µM) in [3]. In addition, the MIC in test [5] worked out at 0.05 µg/mL (≈ 0.247 µM); in [6], 6.3 µg/mL (≈ 31.1 µM); in [10], 1.6 µg/mL (≈ 7.91 µM); in [7], 1.6 µg/mL (≈ 7.91 µM); in test [11], 0.2 µg/mL (≈ 0.989 µM).

Consider `CC1(C)OCC(COCC2=CC=C(COCC(O)CO)SS2)O1` (stereo unspecified), for which the MIC in test [1], in test [2] and in test [3] was greater than 100 µg/mL in each case.

Take `OCC1=CC=C(COc2ccc(O)nn2)SS1`: the MIC in test [1], in test [2] and in [3] was greater than 100 µg/mL in each case.

For the compound `O=C(OCC1=CC=C(COC(=O)C2CCCC2)SS1)C1CCCC1`, the MIC in test [1] and in [3] was greater than 250 µg/mL in each case.

For the compound `O=C(OCC1=CC=C(CO)SS1)c1ccccc1O`, the MIC in test [1], in [2] and in [3] was 0.2 µg/mL (≈ 0.675 µM) in each case.

As for `CO/N=C/C1=CC=C(CO)SS1`, the minimal inhibitory concentration (MIC) in test [1], in test [2] and in test [3] was 6.3 µg/mL (≈ 31 µM) each time.

As for `O=[N+]([O-])c1ccc(OCC2=CC=C(CO)SS2)nc1`, the MIC in [1] was 0.2 µg/mL (≈ 0.67 µM); in test [2] it was 0.1 µg/mL (≈ 0.335 µM); in test [3], 0.4 µg/mL (≈ 1.34 µM).

With `CC(C)C(=O)OCC1=CC=C(COC(=O)C(C)C)SS1`, the MIC was greater than 100 µg/mL in test [1], 12.5 µg/mL (≈ 39.5 µM) in [2] and 6.3 µg/mL (≈ 19.9 µM) in test [3].

`O=C(OCC1=CC=C(COC(=O)c2ccccc2O)SS1)c1ccccc1O`: the MIC in test [1] and in [3] was greater than 250 µg/mL throughout.

For the compound `CC1(C)OCC(COCC2=CC=C(CO)SS2)O1` (stereo unspecified), the MIC in [1], in test [2] and in test [3] was greater than 100 µg/mL each time.

For `OCC1=CC=C(CSc2nnnn2-c2ccc(O)cc2)SS1`, the MIC in test [1] was 25 µg/mL (≈ 70.9 µM); in test [2] it was 6.3 µg/mL (≈ 17.9 µM); in test [3], 12.5 µg/mL (≈ 35.5 µM).

On to `CC1(C)OCC(COCC2=CC=C(COCC3COC(C)(C)O3)SS2)O1` (stereo unspecified), for which the MIC in test [1], in test [2] and in [3] was greater than 100 µg/mL in each case.

Turning to `O=C(OCC1=CC=C(COC(=O)c2ccncc2)SS1)c1ccncc1`, the MIC in test [1] and in test [3] was 2 µg/mL (≈ 5.18 µM) in each case.

For the compound `COC(=O)c1cccc(OCC2=CC=C(CO)SS2)c1`, the MIC came to 3.1 µg/mL (≈ 9.99 µM) in test [1], 6.3 µg/mL (≈ 20.3 µM) in test [2] and 25 µg/mL (≈ 80.5 µM) in [3].

For `O=C(OCC1=CC=C(CO)SS1)C1CCCC1`, the MIC is 6.3 µg/mL (≈ 23.1 µM) in test [1] and 3.1 µg/mL (≈ 11.4 µM) in test [3].

Regarding `O=C(NCC1=CC=C(CO)SS1)c1ccccc1O`, the MIC was greater than 100 µg/mL in test [1], 100 µg/mL (≈ 339 µM) in [2] and greater than 100 µg/mL in test [3].

Consider `OCC1=CC=C(CO)SS1`, for which the values for the MIC in [1], in test [2] and in [3] were 16 µg/mL (≈ 90.8 µM), 31 µg/mL (≈ 176 µM) and 2 µg/mL (≈ 11.3 µM), respectively.

`OCC1=CC=C(COc2ccccc2O)SS1`: the MIC in test [1] stood at 6.3 µg/mL (≈ 23.5 µM); in test [2], 25 µg/mL (≈ 93.2 µM); in test [3] it was 12.5 µg/mL (≈ 46.6 µM).
